According to ChEMBL document CHEMBL1145814, “Antiretroviral activity of semisynthetic derivatives of glycopeptide antibiotics” (J Med Chem, 2003):
In brackets after ≈: the same amount, converted by molar mass. Several values for one entry are separate records, joined by “and”; a condition that tells them apart may be missing. Equal entries are not always repeated.

Experiments:
L1210 = test: Inhibitory concentration of compound against proliferation of murine lukemia cells L1210 was determined; type: functional, cell-based; details: Mus musculus
Procedure, shortened: (§1)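 (5–7.5) × 10^4 cells per well were incubated with test compound at 37 °C in a humidified CO2 atmosphere. L1210 murine leukemia cells grew for 48 h, and CEM and Molt4/clone 8 human lymphocytes grew for 72 h. Cells were then counted with a Coulter counter. IC50 is the concentration inhibiting proliferation by 50%.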

MOLT-4 = test: Inhibitory concentration of compound against proliferation of human T-lymphocytic cells MOLT-4/C8 was determined; type: functional, cell-based; procedure, shortened: as §1
Mus musculus [1] = species on record: Mus musculus; test: Minimal inhibitory concentration required to cause a microscopic detectable alteration of C3H/3T3 embryo murine fibroblast cell morphology; type: functional
Procedure, shortened: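 Uninfected C3H/3T3 murine embryo fibroblast cultures were exposed to test compound and checked microscopically for changes in cell morphology. The MIC is the concentration causing a microscopically detectable alteration of morphology.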

[2] = system: Human immunodeficiency virus 2; test: Concentration required to protect human T-lymphocytic cells against the cytopathogenicity of HIV-2; type: functional, organism-based
[3] = system: Human immunodeficiency virus 1; test: Effective concentration of compound required to protect human T-lymphocytic cells against the cytopathogenicity of HIV-1; type: functional, organism-based
CCRF-CEM = test: Inhibitory concentration against proliferation of human T-lymphocytic (CEM) cells; type: functional, cell-based; procedure, shortened: as §1
Mus musculus [4] = species on record: Mus musculus; test: Effective concentration of compound required to protect C3H/3T3 embryo murine fibroblasts against the MSV induced transformation; type: functional, organism-based; details: Mus musculus, C3H/3T3
Procedure, shortened: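 Monolayer murine embryo fibroblast C3H/3T3 cultures were infected with Moloney murine sarcoma virus at 75 focus-forming units and cultured with test compound. Transformation was examined microscopically on day 6 postinfection. EC50 is the concentration protecting cells against MSV-induced transformation by 50%.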

Structure (SMILES)	IC50 (L1210) [µM]	IC50 (MOLT-4) [µM]	MIC (Mus musculus [1]) [µM]	EC50 [2]	EC50 [3]	EC50 ([3]; Human immunodeficiency virus 1) [µM]	IC50 (CCRF-CEM; Homo sapiens, CCRF-CEM) [µM]	IC50 (CCRF-CEM; ccrf-cem) [µM]	EC50 (Mus musculus [4]) [µM]	EC50 ([2]; Human immunodeficiency virus 2) [µM]
CN(C)CCCNC(=O)[C@@H]1NC(=O)C2NC(=O)C(NC(=O)C3NC(=O)C4NC(=O)C(Cc5ccc(c(Cl)c5)Oc5cc3cc(c5O)Oc3ccc(cc3Cl)C2O)NC(=O)C(N)c2ccc(O)c(c2)Oc2cc(O)cc4c2)c2ccc(O)c(c2)-c2c1cc(O)c(CNC1C3CC4CC(C3)CC1C4)c2O (some centres undefined)	> 500	> 500	20 (≈ 28.9 µg/mL)	8 µM and 22 µM	4 µM	2.5	> 500	> 250	12	
CCCCc1ccc(CN2CCN(Cc3c(O)cc4c(c3O)-c3cc(ccc3O)C3NC(=O)C5NC(=O)C6NC(=O)C(Cc7ccc(c(Cl)c7)Oc7cc5cc(c7O)Oc5ccc(cc5Cl)C(O)C(NC3=O)C(=O)N[C@H]4C(=O)NC)NC(=O)C(N)c3ccc(O)c(c3)Oc3cc(O)cc6c3)CC2)cc1 (some centres undefined)	61	> 500	> 20	3 µM and 6.3 µM	1.7 µM and 3.5 µM		> 500	> 250	3.6	
CNC(CC(C)C)C(=O)NC1C(=O)NC(CC(N)=O)C(=O)NC2C(=O)NC3C(=O)NC(C(=O)N[C@@H](C(=O)O)c4cc(O)c(CN5CCN(Cc6ccc(-c7ccccc7)cc6)CC5)c(O)c4-c4cc3ccc4O)C(O)c3ccc(cc3)Oc3cc2cc(c3O)Oc2ccc(cc2Cl)C1O (some centres undefined)	250	> 500	> 100			5.5	> 500		13	12
COC(=O)[C@@H]1NC(=O)C2NC(=O)C(NC(=O)C(N)c3cc(Oc4ccc(CC(NC(=O)OCc5ccccc5)C(=O)O)cc4Cl)c(O)c(c3)Oc3ccc(cc3Cl)C2O)c2ccc(O)c(c2)-c2c1cc(O)c(CNC1C3CC4CC(C3)CC1C4)c2O (some centres undefined)	181	> 250	> 100			17	> 250		39	37
CNC1C(=O)NC2Cc3ccc(cc3)Oc3cc4cc(c3OC3OC(C(=O)O)C(O)C(O)C3N)Oc3ccc(cc3Cl)C(O)C3NC(=O)C(NC(=O)C4NC(=O)C(NC2=O)c2cc(cc(O)c2Cl)Oc2cc1ccc2O)c1ccc(O)c(c1)-c1c(O)cc(O)cc1[C@H](C(=O)O)NC3=O (some centres undefined)	> 500	> 500	> 100			115	> 500		> 100	> 250
NC1C(=O)NC2Cc3ccc(c(Cl)c3)Oc3cc4cc(c3O)Oc3ccc(cc3Cl)C(O)C3NC(=O)C(NC(=O)C4NC(=O)C(NC2=O)c2cc(O)cc(c2)Oc2cc1ccc2O)c1ccc(O)c(c1)-c1c(O)cc(O)cc1[C@H](C(=O)NC1C2CC4CC(C2)CC1C4)NC3=O (some centres undefined)	30	26	> 100			7	123		2.1	6
CCCCc1ccc(CN2CCN(Cc3c(O)cc4c(c3O)-c3cc(ccc3O)C3NC(=O)C5NC(=O)C6NC(=O)C(Cc7ccc(cc7)Oc7cc5cc(c7OC5OC(C(=O)O)C(O)C(O)C5N)Oc5ccc(cc5Cl)C(O)C(NC3=O)C(=O)N[C@H]4C(=O)O)NC(=O)C(NC)c3ccc(O)c(c3)Oc3cc(O)c(Cl)c6c3)CC2)cc1 (some centres undefined)	20	> 50	100 (≈ 163 µg/mL)			20	106		6.9	> 50
CN[C@H](CC(C)C)C(=O)N[C@H]1C(=O)N[C@@H](CC(N)=O)C(=O)N[C@H]2C(=O)N[C@H]3C(=O)N[C@H](C(=O)N[C@H](C(=O)O)c4cc(O)cc(O)c4-c4cc3ccc4O)[C@H](O)c3ccc(c(Cl)c3)Oc3cc2cc(c3O[C@@H]2O[C@H](CO)[C@@H](O)[C@H](O)[C@H]2O[C@H]2C[C@](C)(N)[C@H](O)[C@H](C)O2)Oc2ccc(cc2Cl)[C@H]1O [VANCOMYCIN]	> 500	> 500	> 100			> 250	> 500		> 100	> 250
CCCCc1ccc(CNCc2c(O)cc3c(c2O)-c2cc(ccc2O)C2NC(=O)C4NC(=O)C5NC(=O)C(Cc6ccc(c(Cl)c6)Oc6cc4cc(c6O)Oc4ccc(cc4Cl)C(O)C(NC2=O)C(=O)N[C@H]3C(=O)NC)NC(=O)C(N)c2ccc(O)c(c2)Oc2cc(O)cc5c2)cc1 (some centres undefined)	> 100	> 100	20 (≈ 27.7 µg/mL)			9.7	> 100		> 4	12
CN[C@@H](CC(C)C)C(=O)NC1C(=O)N[C@@H](CC(N)=O)C(=O)NC2C(=O)NC3C(=O)NC(C(=O)N[C@@H](C(=O)O)c4cc(O)cc(O)c4-c4cc3ccc4O)C(O)c3ccc(cc3)Oc3cc2cc(c3O)Oc2ccc(cc2Cl)C1O (some centres undefined)	> 500	> 500	> 100			50	> 500		> 100	> 250
CNC1C(=O)NC2Cc3ccc(cc3)Oc3cc4cc(c3O[C@@H]3O[C@@H](C(=O)O)[C@@H](O)[C@H](O)[C@@H]3N)Oc3ccc(cc3Cl)C(O)C3NC(=O)C(NC(=O)C4NC(=O)C(NC2=O)c2cc(cc(O)c2Cl)Oc2cc1ccc2O)c1ccc(O)c(c1)-c1c(O[C@H]2O[C@H](CO)[C@@H](O)[C@@H](O)[C@@H]2O)cc(O)cc1[C@H](C(=O)O)NC3=O (some centres undefined)	> 500	> 500	> 100			> 250	> 500		> 100	> 250
O=C1NC2C(=O)NC3C(=O)NC4C(=O)NC(C(=O)N[C@@H](C(=O)O)c5cc(O)cc(O)c5-c5cc4ccc5O)C(O)c4ccc(c(Cl)c4)Oc4cc3cc(c4O)Oc3ccc(cc3Cl)CC1NC(=O)C(NC(=O)C13CC4CC(CC(C4)C1)C3)c1ccc(O)c(c1)Oc1cc(O)cc2c1 (some centres undefined)	33	39	100 (≈ 136 µg/mL)			10	83		11	4
CNC(=O)[C@@H]1NC(=O)C2NC(=O)C(NC(=O)C3NC(=O)C(CC(N)=O)NC(=O)C(NC(=O)C(CC(C)C)N(C)C(=O)OC(C)(C)C)C(O)c4ccc(c(Cl)c4)Oc4cc3cc(c4O)Oc3ccc(cc3)C2O)c2ccc(O)c(c2)-c2c1cc(O)c(CN1CCN(Cc3ccc(-c4ccccc4)cc3)CC1)c2O (some centres undefined)	84	> 100	20 (≈ 29.7 µg/mL)			4	> 100		> 4	3.5
NC1C(=O)NC2Cc3ccc(c(Cl)c3)Oc3cc4cc(c3O)Oc3ccc(cc3Cl)C(O)C3NC(=O)C(NC(=O)C4NC(=O)C(NC2=O)c2cc(O)cc(c2)Oc2cc1ccc2O)c1ccc(O)c(c1)-c1c(cc(O)c(CNC2C4CC5CC(C4)CC2C5)c1O)[C@H](C(=O)NC1C2CC4CC(C2)CC1C4)NC3=O (some centres undefined)	202	> 250	> 20			2.5	> 250		2	3.5
CNC(=O)[C@@H]1NC(=O)C2NC(=O)C(NC(=O)C3NC(=O)C4NC(=O)C(Cc5ccc(c(Cl)c5)Oc5cc3cc(c5O)Oc3ccc(cc3Cl)C2O)NC(=O)C(N)c2ccc(O)c(c2)Oc2cc(O)cc4c2)c2ccc(O)c(c2)-c2c(O)cc(O)cc21 (some centres undefined)	> 500	> 500	> 100			15	> 500		> 20	17
COC(=O)[C@@H]1NC(=O)C2NC(=O)C(NC(=O)C(NC(=O)OC(C)(C)C)c3cc(Oc4ccc(CC(NC(=O)OCc5ccccc5)C(=O)O)cc4Cl)c(O)c(c3)Oc3ccc(cc3Cl)C2O)c2ccc(O)c(c2)-c2c1cc(O)c(CNC1C3CC4CC(C3)CC1C4)c2O (some centres undefined)	95	122	> 100			17	240		26	11
NCCCCCCNC(=O)[C@@H]1NC(=O)C2NC(=O)C(NC(=O)C3NC(=O)C4NC(=O)C(Cc5ccc(c(Cl)c5)Oc5cc3cc(c5O)Oc3ccc(cc3Cl)C2O)NC(=O)C(N)c2ccc(O)c(c2)Oc2cc(O)cc4c2)c2ccc(O)c(c2)-c2c(O)cc(O)cc21 (some centres undefined)	> 500	> 500	20 (≈ 25.9 µg/mL)			15	> 500		> 4	17
NC1C(=O)NC2Cc3ccc(c(Cl)c3)Oc3cc4cc(c3O)Oc3ccc(cc3Cl)C(O)C3NC(=O)C(NC(=O)C4NC(=O)C(NC2=O)c2cc(O)cc(c2)Oc2cc1ccc2O)c1ccc(O)c(c1)-c1c(O)cc(O)cc1[C@H](C(=O)O)NC3=O (some centres undefined)	> 500	> 500	> 100			17	> 500		25	20
COC(=O)[C@@H]1NC(=O)C2NC(=O)C(NC(=O)C(N)c3cc(Oc4ccc(CC(NC(=O)OCc5ccccc5)C(=O)O)cc4Cl)c(O)c(c3)Oc3ccc(cc3Cl)C2O)c2ccc(O)c(c2)-c2c(O)cc(O)cc21 (some centres undefined)	> 500	> 500				25	> 500			85
CCCCCCCCCCNCc1c(O)cc2c(c1O)-c1cc(ccc1O)[C@H]1NC(=O)[C@@H]3NC(=O)[C@H](CC(N)=O)NC(=O)[C@H](NC(=O)[C@@H](CC(C)C)NC)[C@H](O)c4ccc(c(Cl)c4)Oc4cc3cc(c4O[C@@H]3O[C@H](CO)[C@@H](O)[C@H](O)[C@H]3O[C@H]3C[C@](C)(N)[C@@H](O)[C@H](C)O3)Oc3ccc(cc3)[C@@H](O[C@H]3C[C@](C)(N)[C@@H](O)[C@H](C)O3)[C@H](NC1=O)C(=O)N[C@@H]2C(=O)O	19	27				> 20	24			> 20
